For data set [1], the system named is Caco-2 cell monolayers. The data set can be described thus: Uptake of Lac-NCTD and its nanoparticles into Caco-2 cell monolayers. The data set is classed as in vitro ADME, human. Summed up: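 Monolayers grown 15 days from 1 × 10⁵ cells/cm² in plates, washed, preincubated 15 min at 37°C in HBSS pH 7.4, then exposed to drug or nanoparticle solution. After uptake (15 min, chosen within the linear range), cells were washed thrice with cold HBSS, scraped, homogenized and ultracentrifuged. Supernatant was assayed by reversed-phase HPLC, normalized to Bradford protein and given as mg/g protein, three determinations.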

The subject of data set [2] is Caco-2 cell monolayers. Put plainly: Bidirectional transepithelial transport across Caco-2 cell monolayers. The data set is classed as in vitro ADME, human. A digest of the protocol: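 Caco-2 cells (passage 30–50) seeded at 1 × 10⁵ cells/cm² on 1.1 cm² polycarbonate inserts (1 μm pores), used day 21 when TEER reached 700 Ω·cm² and phenol red permeability <0.5%/h. HBSS pH 7.4 preincubation 15 min, 37°C; drug or nanoparticles dosed apically or basolaterally; receiver sampled at 5–60 min with replacement; reversed-phase HPLC. Papp = dQ/dt/(A·C0); PDR from BL→AP and AP→BL; n = 3.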

The conditions of data set [3]: cited from earlier work.

The values below come from publication PMC3352694 (International Journal of Nanomedicine, 2012).

With Lactosyl-norcantharidin [Lac-NCTD], the “Effect of concentration on uptake” value in the data set on Caco-2 cell monolayers [1] (100 μg/mL to 400 μg/mL) was “Concentration dependence or saturation was observed”. In addition, the Uptake amount with Caco-2 cell monolayers [1] (250 μg/mL, 4°C) is reported as 1.35 ± 0.13 mg/g protein. The “Time course of uptake” value with Caco-2 cell monolayers [1] (250 μg/mL, 37°C) is “linear in relation to time, from 0 minutes to 30 minutes”. Besides, the Uptake amount in the data set on Caco-2 cell monolayers [1] (250 μg/mL, pH 6.0) is recorded as 0.82 ± 0.23 mg/g protein. The “Effect of P-gp inhibitor CyA on uptake” value with Caco-2 cell monolayers [1] (CyA 20 μmol/L) is listed as “facilitate the uptake procedure”. Besides, in the data set with Caco-2 cell monolayers [1] (MK-571 50 μmol/L), the “Effect of MRP2 inhibitor MK-571 on uptake” value was “facilitate the uptake procedure”. Moreover, in the data set with Caco-2 cell monolayers [2] (250 μg/mL, CyA 20 μmol/L), the “Change of Papp apical to basolateral with CyA” value was “increased” and the “Change of Papp basolateral to apical with CyA” value is “decreased”. For the same substance, in the data set on Caco-2 cell monolayers [2] (250 μg/mL, MK-571 50 μmol/L), the “Change of Papp apical to basolateral with MK-571” value is “significantly increased” and the “Change of Papp basolateral to apical with MK-571” value is “lightly decreased”. For the same substance, the “Change of Papp with bypass transport enhancer SDCh” value in the data set on Caco-2 cell monolayers [2] (250 μg/mL, SDCh 100 mmol/L, versus control) is “significantly increased”. Moreover, the “Change of Papp with endocytosis inhibitor oxophenylarsine” value in the data set on Caco-2 cell monolayers [2] (250 μg/mL, oxophenylarsine 25 mmol/L, versus control) was “no statistical difference”. For the same substance, in the data set with Caco-2 cell monolayers [2] (CyA 20 μmol/L added to the apical side), the “Increase of Papp apical to basolateral with CyA” value turned out to be 1.41 times. For the same substance, the “Increase of Papp apical to basolateral with MK-571” value with Caco-2 cell monolayers [2] (MK-571 50 μmol/L added to the apical side) is on record as 2.29 times. Besides, in data set [3], the “Therapy efficiency compared with NCTD” value was “significantly higher therapy efficiency” and the “Toxicity compared with NCTD” value is listed as “lower toxicity”.
